Calls of active or inactive are those of the source. No cut-off for these calls is given here.
Assays:
[1] = system: Vero; assay: Cytotoxicity against african green monkey Vero cells by MTT assay at 400 ug/ml after 72 hrs; format: cell-based; conditions: chlorocebus sabaeus
Summary of the method: (§1)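 Vero cells in DMEM with 10% fetal calf serum plus penicillin/streptomycin; seeded 6 × 10^3 cells/mL, exposed to compounds (range 5–400 µg/mL) 72 h at 37 °C, 5% CO2; MTT 7.5 mg/mL added 4 h, formazan dissolved in 10% SDS/0.01 M HCl, OD 550/570 nm; duplicate, untreated cells as control.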

[2] = molecular target: T1, Thymidylate kinase (Mycobacterium tuberculosis, UniProt P9WKE1); assay: Inhibition of Mycobacterium tuberculosis recombinant TMPK
T1 sequence (P9WKE1 whole entry): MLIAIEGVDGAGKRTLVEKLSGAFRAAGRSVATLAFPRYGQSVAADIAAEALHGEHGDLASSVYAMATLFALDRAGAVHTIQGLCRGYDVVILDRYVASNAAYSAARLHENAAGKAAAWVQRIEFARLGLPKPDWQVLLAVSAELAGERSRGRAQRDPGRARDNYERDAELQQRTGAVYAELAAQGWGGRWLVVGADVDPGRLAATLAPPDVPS

[3] = molecular target: T2, Thymidylate kinase (Mycobacterium tuberculosis) (UniProt P9WKE1); assay: Inhibition of Mycobacterium tuberculosis recombinant TMPK upto 0.2 mM
T2 sequence (whole entry): T1 sequence (P9WKE1 whole entry)

[4] = Selectivity index, ratio of Ki for human TMPK to Ki for Mycobacterium tuberculosis recombinant TMPK
Summary of the method: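 Selectivity index computed as Ki human TMPK divided by Ki M. tuberculosis TMPK, each Ki from recombinant enzyme assays with ATP and dTMP, mean of three assays.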

[5] = molecular target: T3, Thymidylate kinase (Homo sapiens, UniProt P23919); assay: Inhibition of human TMPK
T3 sequence (P23919 whole entry): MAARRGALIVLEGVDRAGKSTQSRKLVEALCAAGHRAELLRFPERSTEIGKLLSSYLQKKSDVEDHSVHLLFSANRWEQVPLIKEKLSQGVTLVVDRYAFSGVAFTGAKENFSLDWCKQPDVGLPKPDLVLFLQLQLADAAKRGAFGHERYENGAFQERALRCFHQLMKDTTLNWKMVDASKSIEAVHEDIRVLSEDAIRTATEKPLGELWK

[6] = system: Vero; assay: Cytotoxicity against african green monkey Vero cells by MTT assay at 100 ug/ml after 72 hrs; format: cell-based; conditions: chlorocebus sabaeus; summary of the method: as §1
[7] = molecular target: T2, Thymidylate kinase (Mycobacterium tuberculosis); assay: Inhibition of Mycobacterium tuberculosis recombinant TMPK upto 2 mM
[8] = molecular target: T4, Thymidylate kinase (Homo sapiens) (UniProt P23919); assay: Inhibition of human TMPK upto 2 mM
T4 sequence (whole entry): T3 sequence (P23919 whole entry)

Structure (SMILES) | Activity [1] | Ki [2] | further results
Cc1cn(Cc2ccc(C#CCCO)cc2)c(=O)[nH]c1=O | Non-toxic | 70 µM | –
CCCCc1ccc(Cn2cc(Br)c(=O)[nH]c2=O)cc1 | Non-toxic | – | Activity [3]: inactive
Cc1cn(Cc2ccc(CCCCCC(N)=O)cc2)c(=O)[nH]c1=O | Non-toxic | 26.5 µM | –
O=C(O)CCCCc1ccc(Cn2cc(Br)c(=O)[nH]c2=O)cc1 | Non-toxic | 38 µM | –
NC(=O)CCCCCc1ccc(Cn2cc(Br)c(=O)[nH]c2=O)cc1 | Non-toxic | 19.5 µM | –
O=C(O)CCCCc1ccc(Cn2cc(Cl)c(=O)[nH]c2=O)cc1 | Non-toxic | 16 µM | Ratio Ki [4]: 7.6; Ki [5]: 122 µM
O=C(O)CCCc1ccc(Cn2cc(Br)c(=O)[nH]c2=O)cc1 | – | 10 µM | Activity [6]: 14%; Ratio Ki [4]: 29; Ki [5]: 293 µM
CCCCc1ccc(Cn2cc(Cl)c(=O)[nH]c2=O)cc1 | Non-toxic | – | Activity [3]: inactive
COC(=O)CCCc1ccc(Cn2cc(Br)c(=O)[nH]c2=O)cc1 | Non-toxic | 52 µM | –
Cc1cn(Cc2ccc(/C=C/C(=O)O)cc2)c(=O)[nH]c1=O | Non-toxic | – | Activity [7]: inactive
CCCCCCc1ccc(Cn2cc(Cl)c(=O)[nH]c2=O)cc1 | Non-toxic | – | Activity [3]: inactive
Cc1cn(Cc2ccc(/C=C/C(N)=O)cc2)c(=O)[nH]c1=O | Non-toxic | 195 µM | –
NC(=O)CCCc1ccc(Cn2ccc(=O)[nH]c2=O)cc1 | Non-toxic | – | Activity [7]: inactive
NC(=O)CCCCCc1ccc(Cn2cc(Cl)c(=O)[nH]c2=O)cc1 | Non-toxic | 26 µM | –
Cc1cn(Cc2ccc(CCC(=O)O)cc2)c(=O)[nH]c1=O | Non-toxic | 55 µM | –
NC(=O)CCCc1ccc(Cn2cc(Br)c(=O)[nH]c2=O)cc1 | Non-toxic | 39 µM | Activity [8]: inactive
O=C(O)CCCc1ccc(Cn2cc(Cl)c(=O)[nH]c2=O)cc1 | Non-toxic | – | Ratio Ki [4]: 120; Ki [5]: 790 µM
Cc1cn(Cc2ccc(C#CCCCC(=O)O)cc2)c(=O)[nH]c1=O | Non-toxic | 96 µM | –
CCCCCCc1ccc(Cn2cc(Br)c(=O)[nH]c2=O)cc1 | Non-toxic | – | Activity [3]: inactive

Structure (SMILES) | Activity [1] | Ki [2] | further results
NC(=O)CCCc1ccc(Cn2cc(Cl)c(=O)[nH]c2=O)cc1 | – | 39 µM | Activity [8]: inactive; Activity [6]: 10%
Cc1cn(Cc2ccc(CCCCC(N)=O)cc2)c(=O)[nH]c1=O | Non-toxic | 55 µM | –
Cc1cn(Cc2ccc(CCCC(=O)O)cc2)c(=O)[nH]c1=O | – | 13 µM | Ratio Ki [4]: 19; Ki [5]: 252 µM
O=C(O)CCCCCc1ccc(Cn2cc(Cl)c(=O)[nH]c2=O)cc1 | Non-toxic | 23 µM | –
O=C(O)CCCc1ccc(Cn2ccc(=O)[nH]c2=O)cc1 | Non-toxic | 202 µM | –
Cc1cn(Cc2ccc(Br)cc2)c(=O)[nH]c1=O | Non-toxic | – | –
Cc1cn(Cc2ccc(/C=C/CC(=O)O)cc2)c(=O)[nH]c1=O | Non-toxic | 39 µM | –
O=c1[nH]c(=O)n([C@H]2C[C@H](O)[C@@H](CO)O2)cc1Br [BROXURIDINE] | Non-toxic | 5 µM | Ratio Ki [4]: 43; Ki [5]: 214 µM
COC(=O)CCCc1ccc(Cn2cc(Cl)c(=O)[nH]c2=O)cc1 | Non-toxic | 59 µM | –
Cc1cn([C@H]2C[C@H](O)[C@@H](CO)O2)c(=O)[nH]c1=O [DOXRIBTIMINE] | Non-toxic | – | –
Cc1cn(Cc2ccc(CCCCCC(=O)O)cc2)c(=O)[nH]c1=O | Non-toxic | 47 µM | –
Cc1cn(Cc2ccc(CCCC(N)=O)cc2)c(=O)[nH]c1=O | Non-toxic | 112 µM | –
Cc1cn([C@@H]2O[C@H](CO)[C@@H](O)[C@H]2O)c(=O)n(Cc2ccccc2)c1=O | – | 75 µM | –
Cc1cn(Cc2ccc(CCCCC(=O)O)cc2)c(=O)[nH]c1=O | Non-toxic | 58 µM | –
NC(=O)CCCCc1ccc(Cn2cc(Br)c(=O)[nH]c2=O)cc1 | Non-toxic | 35 µM | –
O=c1[nH]c(=O)n([C@H]2C[C@H](O)[C@@H](CO)O2)cc1Cl [CHLORODEOXYURIDINE] | – | 10 µM | –
O=C(O)CCCCCc1ccc(Cn2cc(Br)c(=O)[nH]c2=O)cc1 | Non-toxic | 34 µM | Ratio Ki [4]: 3; Ki [5]: 92 µM
Cc1cn(Cc2ccc(CCCCO)cc2)c(=O)[nH]c1=O | Non-toxic | 51 µM | –
Cc1cn(Cc2ccc(CCC(N)=O)cc2)c(=O)[nH]c1=O | Non-toxic | 89 µM | –

— ChEMBL document CHEMBL1150358, “Substituted benzyl-pyrimidines targeting thymidine monophosphate kinase of Mycobacterium tuberculosis: synthesis and in vitro anti-mycobacterial activity” (Bioorg Med Chem, 2008)
